The values below come from ChEMBL document CHEMBL2146445, “Discovery of BIIB042, a Potent, Selective, and Orally Bioavailable γ-Secretase Modulator” (ACS Med Chem Lett, 2011).

In series [1] the target is Voltage-gated inwardly rectifying potassium channel KCNH2 (Homo sapiens, UniProt Q12809). Briefly: Inhibition of human ERG by patch clamp assay. Put shortly:
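hERG was tested in an automated FastPatch patch-clamp assay, giving an EC50 readout.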

The subject of series [2] is Plasma. Nature of the series: Plasma concentration in CF1 mouse at 10 mg/kg, po. Particulars: in vivo. Set-up: dose 10 mg/kg, route oral. It counts as ADME, organism-based. In short, it runs like this:
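Wild-type (CF-1) mice given compound orally as a solution in ethanol:propylene glycol:10% solutol (1:1:8). Animals sacrificed 4 h post-dose; brain and plasma collected for drug exposure and Aβ levels.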

Series [3] is described as follows: Modulation of gamma-secretase in CHO cells overexpressing APP V717 mutant assessed as increase in amyloid beta38 level after 17 hrs by ELISA. It counts as cell-based. Particulars: Cricetulus griseus. Put shortly: (§1)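 CHO cells overexpressing APP V717F; Aβ42, Aβ40 and Aβ38 quantified together in each well by multiplex Aβ ELISA. EC50 is the mean of at least two determinations.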
For orientation: In an ELISA, binding on a coated surface is turned into a signal by an enzyme label.

The next series deals with Brain. Nature of the series: Drug uptake in CF1 mouse brain at 10 mg/kg, po. It counts as ADME, organism-based. Set-up: dose 10 mg/kg, route oral. As to conditions: in vivo, read-out: Drug uptake. Put shortly: (§2)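 Wild-type CF-1 mice received a single oral dose as a solution in ethanol:propylene glycol:10% solutol (1:1:8). Animals were sacrificed 4 h after dosing. Brain and plasma were collected for drug concentration and Aβ levels. Aβ change was expressed relative to vehicle-treated controls.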

The nature of series [4]: Modulation of gamma-secretase in CHO cells overexpressing APP V717 mutant assessed as reduction in amyloid beta42 level after 17 hrs by ELISA. As to conditions: Cricetulus griseus. It counts as cell-based. In short, it runs like this:
as §1

Another series relates to CHO. Briefly: Modulation of gamma-secretase in CHO cells overexpressing APP V717 mutant assessed as effect on amyloid beta40 level after 17 hrs by ELISA. It counts as cell-based. Particulars: Cricetulus griseus. In short, it runs like this:
as §1

For series [5], the system named is Mus musculus. Nature of the series: Antialzheimer activity in CF1 mouse assessed as reduction in amyloid beta 42 level in brain at 10 mg/kg, po. The class given is functional. Further details: scale not given: the % may be the effect or the level left. Put shortly:
as §2

Series [6] has as its target Neurogenic locus notch homolog protein 1 (Homo sapiens) (UniProt P46531). Nature of the series: Inhibition of NICD-mediated HES1 protein expression in human H4 cells at 10 uM after 24 hrs by Western blot analysis. It counts as cell-based. In general terms: Immunoblotting shows a protein as a band on a membrane.
Series [7] relates to Mus musculus. Nature of the series: Antialzheimer activity in CF1 mouse assessed as increase in amyloid beta 38 level in brain at 10 mg/kg, po. It counts as functional, organism-based. Set-up: dose 10 mg/kg. Put shortly:
as §2

The subject of series [8] is Rattus norvegicus. Nature of the series: Antialzheimer activity in Fischer rat assessed as increase in amyloid beta 38 level in brain at 10 mg/kg, po after 4 hrs. The class given is functional, organism-based. Set-up: dose 10 mg/kg.
The test system of series [9] is Cynomolgus monkey. Briefly: Antialzheimer activity in cynomolgus monkey assessed as increase in amyloid beta 38 level in plasma at 10 mg/kg, po at 5 hrs. It counts as functional, organism-based. Set-up: dose 10 mg/kg. Particulars: Macaca fascicularis.
Series [10] deals with Rattus norvegicus. Briefly: Antialzheimer activity in Fischer rat assessed as effect on amyloid beta 40 level in brain at 10 mg/kg, po after 4 hrs. It counts as functional, organism-based. Set-up: dose 10 mg/kg.
In series [11] the test system is Mus musculus. Nature of the series: Antialzheimer activity in CF1 mouse assessed as effect on amyloid beta 40 level in brain at 10 mg/kg, po. The class given is functional, organism-based. Set-up: dose 10 mg/kg. In short, it runs like this: as §2
The subject of series [12] is Cynomolgus monkey. Briefly: Antialzheimer activity in cynomolgus monkey assessed as effect on amyloid beta 40 level in plasma at 10 mg/kg, po at 5 hrs. It counts as functional, organism-based. Set-up: dose 10 mg/kg. Particulars: Macaca fascicularis.
For series [13], the system named is Plasma. Briefly: Fraction unbound in rat plasma. It counts as ADME, cell-free.
For series [14], the system named is Plasma. Briefly: Fraction unbound in human plasma. It counts as ADME, cell-free.
Series [15] deals with Rattus norvegicus. Briefly: Antialzheimer activity in Fischer rat assessed as reduction in amyloid beta 42 level in brain at 10 mg/kg, po. It counts as functional. Set-up: scale not given: the % may be the effect or the level left.
A further series relates to Salmonella typhimurium. Briefly: Mutagenicity in Salmonella typhimurium. The class given is toxicity, organism-based. Particulars: salmonella enterica subsp. enterica serovar typhimurium.
The next series deals with Cytochrome P450 2C9 (Homo sapiens, UniProt P11712). Nature of the series: Inhibition of human CYP2C9. The class given is ADME.
Series [16] can be described thus: Apparent permeability across human Caco2 cells. The class given is ADME, cell-based. As to conditions: Caco-2. For orientation: Caco-2 cells form a polarised layer with tight junctions and transporters.
A further series addresses Gamma-secretase. Nature of the series: Modulation of gamma-secretase in human H4 cells expressing wild type APP assessed as reduction in amyloid beta42 level. It counts as cell-based.
The target in series [17] is T1, Prostaglandin G/H synthase 2 (Homo sapiens, UniProt P35354).
T1 sequence (P35354 whole entry): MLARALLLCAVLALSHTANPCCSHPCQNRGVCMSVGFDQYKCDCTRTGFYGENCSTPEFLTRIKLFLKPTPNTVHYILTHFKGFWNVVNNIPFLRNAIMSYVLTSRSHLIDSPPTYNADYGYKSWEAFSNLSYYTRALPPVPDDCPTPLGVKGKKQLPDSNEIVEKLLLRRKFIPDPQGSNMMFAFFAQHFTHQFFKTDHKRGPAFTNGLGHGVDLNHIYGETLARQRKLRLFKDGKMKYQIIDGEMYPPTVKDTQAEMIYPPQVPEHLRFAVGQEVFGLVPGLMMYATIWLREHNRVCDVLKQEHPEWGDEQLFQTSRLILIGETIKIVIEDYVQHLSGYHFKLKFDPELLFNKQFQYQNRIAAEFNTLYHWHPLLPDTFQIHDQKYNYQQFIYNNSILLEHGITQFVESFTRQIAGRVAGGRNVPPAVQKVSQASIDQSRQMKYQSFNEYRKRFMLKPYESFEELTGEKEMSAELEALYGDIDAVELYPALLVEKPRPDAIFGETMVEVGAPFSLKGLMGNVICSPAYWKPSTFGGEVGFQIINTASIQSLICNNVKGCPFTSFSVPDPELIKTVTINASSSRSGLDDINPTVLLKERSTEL
Briefly: Inhibition of COX2.

The target of a further series is Cytochrome P450 2D6 (Homo sapiens, UniProt P10635). Briefly: Inhibition of human CYP2D6. The class given is ADME.
Cytochrome P450 2D6, sequence (P10635 whole entry): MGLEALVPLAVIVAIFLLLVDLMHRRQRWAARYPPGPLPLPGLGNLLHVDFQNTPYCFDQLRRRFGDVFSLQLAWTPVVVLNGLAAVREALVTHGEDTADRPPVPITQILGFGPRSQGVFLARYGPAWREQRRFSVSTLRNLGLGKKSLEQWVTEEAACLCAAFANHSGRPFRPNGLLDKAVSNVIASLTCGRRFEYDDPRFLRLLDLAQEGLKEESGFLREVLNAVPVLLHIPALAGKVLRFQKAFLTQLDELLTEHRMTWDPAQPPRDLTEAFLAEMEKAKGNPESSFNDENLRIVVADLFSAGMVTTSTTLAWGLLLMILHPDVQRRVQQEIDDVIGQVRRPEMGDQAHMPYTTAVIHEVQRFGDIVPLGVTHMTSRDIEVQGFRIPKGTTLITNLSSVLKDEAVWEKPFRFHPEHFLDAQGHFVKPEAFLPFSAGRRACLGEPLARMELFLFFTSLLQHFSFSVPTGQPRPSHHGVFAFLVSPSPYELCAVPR
The target in the next series is Cytochrome P450 2C19 (Homo sapiens, UniProt P33261). Nature of the series: Inhibition of human CYP2C19. The class given is ADME.
Cytochrome P450 2C19, sequence (P33261 whole entry): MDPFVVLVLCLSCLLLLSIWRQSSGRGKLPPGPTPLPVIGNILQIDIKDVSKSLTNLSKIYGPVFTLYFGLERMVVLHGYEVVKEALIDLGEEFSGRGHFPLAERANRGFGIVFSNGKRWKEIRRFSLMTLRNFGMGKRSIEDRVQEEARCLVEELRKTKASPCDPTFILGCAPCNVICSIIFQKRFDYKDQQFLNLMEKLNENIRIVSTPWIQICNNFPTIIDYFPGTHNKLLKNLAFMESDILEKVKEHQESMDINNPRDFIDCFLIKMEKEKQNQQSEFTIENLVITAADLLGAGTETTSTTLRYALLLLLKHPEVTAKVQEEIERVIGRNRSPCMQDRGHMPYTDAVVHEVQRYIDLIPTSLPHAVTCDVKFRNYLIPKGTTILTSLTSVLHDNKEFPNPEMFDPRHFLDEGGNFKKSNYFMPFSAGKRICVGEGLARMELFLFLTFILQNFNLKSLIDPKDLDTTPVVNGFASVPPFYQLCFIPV
The test system of series [18] is Plasma. Nature of the series: Fraction unbound in monkey plasma. It counts as ADME, cell-free, Macaca mulatta. As to conditions: rhesus monkey.
Series [19] has as its system Plasma. Nature of the series: Fraction unbound in dog plasma. The class given is ADME, cell-free, Canis lupus familiaris.
Series [20] relates to Plasma. Nature of the series: Fraction unbound in mouse plasma. The class given is ADME, cell-free.
The target in series [21] is Prostaglandin G/H synthase 1 (Homo sapiens, UniProt P23219). Nature of the series: Inhibition of COX1.
For series [22], the system named is Cynomolgus monkey. Briefly: Antialzheimer activity in cynomolgus monkey assessed as reduction in amyloid beta 42 level in plasma at 10 mg/kg, po at 5 hrs. The class given is functional, Macaca fascicularis. Further details: scale not given: the % may be the effect or the level left.
A further series has as its target T2, Cytochrome P450 1A2 (Homo sapiens, UniProt P05177).
T2 sequence (P05177 whole entry): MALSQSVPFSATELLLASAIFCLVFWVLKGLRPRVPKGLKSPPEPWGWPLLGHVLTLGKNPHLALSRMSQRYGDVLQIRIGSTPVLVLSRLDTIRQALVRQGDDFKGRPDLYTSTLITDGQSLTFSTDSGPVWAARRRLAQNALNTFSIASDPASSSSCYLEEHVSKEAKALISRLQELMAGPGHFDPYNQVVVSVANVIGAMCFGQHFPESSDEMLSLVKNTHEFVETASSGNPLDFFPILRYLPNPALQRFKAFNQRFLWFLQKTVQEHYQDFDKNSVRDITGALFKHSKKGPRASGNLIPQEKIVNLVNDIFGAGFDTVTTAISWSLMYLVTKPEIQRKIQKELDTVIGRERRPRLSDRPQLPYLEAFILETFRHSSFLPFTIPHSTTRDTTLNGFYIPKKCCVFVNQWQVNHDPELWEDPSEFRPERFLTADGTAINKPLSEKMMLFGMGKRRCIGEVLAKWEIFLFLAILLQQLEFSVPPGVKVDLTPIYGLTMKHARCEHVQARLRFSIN
Nature of the series: Inhibition of human CYP1A2. It counts as ADME.

Structures are written as SMILES. The source made the active and inactive calls. The rule behind the calls is not given here.

Voltage-gated inwardly rectifying potassium channel KCNH2, sequence (Q12809 whole entry): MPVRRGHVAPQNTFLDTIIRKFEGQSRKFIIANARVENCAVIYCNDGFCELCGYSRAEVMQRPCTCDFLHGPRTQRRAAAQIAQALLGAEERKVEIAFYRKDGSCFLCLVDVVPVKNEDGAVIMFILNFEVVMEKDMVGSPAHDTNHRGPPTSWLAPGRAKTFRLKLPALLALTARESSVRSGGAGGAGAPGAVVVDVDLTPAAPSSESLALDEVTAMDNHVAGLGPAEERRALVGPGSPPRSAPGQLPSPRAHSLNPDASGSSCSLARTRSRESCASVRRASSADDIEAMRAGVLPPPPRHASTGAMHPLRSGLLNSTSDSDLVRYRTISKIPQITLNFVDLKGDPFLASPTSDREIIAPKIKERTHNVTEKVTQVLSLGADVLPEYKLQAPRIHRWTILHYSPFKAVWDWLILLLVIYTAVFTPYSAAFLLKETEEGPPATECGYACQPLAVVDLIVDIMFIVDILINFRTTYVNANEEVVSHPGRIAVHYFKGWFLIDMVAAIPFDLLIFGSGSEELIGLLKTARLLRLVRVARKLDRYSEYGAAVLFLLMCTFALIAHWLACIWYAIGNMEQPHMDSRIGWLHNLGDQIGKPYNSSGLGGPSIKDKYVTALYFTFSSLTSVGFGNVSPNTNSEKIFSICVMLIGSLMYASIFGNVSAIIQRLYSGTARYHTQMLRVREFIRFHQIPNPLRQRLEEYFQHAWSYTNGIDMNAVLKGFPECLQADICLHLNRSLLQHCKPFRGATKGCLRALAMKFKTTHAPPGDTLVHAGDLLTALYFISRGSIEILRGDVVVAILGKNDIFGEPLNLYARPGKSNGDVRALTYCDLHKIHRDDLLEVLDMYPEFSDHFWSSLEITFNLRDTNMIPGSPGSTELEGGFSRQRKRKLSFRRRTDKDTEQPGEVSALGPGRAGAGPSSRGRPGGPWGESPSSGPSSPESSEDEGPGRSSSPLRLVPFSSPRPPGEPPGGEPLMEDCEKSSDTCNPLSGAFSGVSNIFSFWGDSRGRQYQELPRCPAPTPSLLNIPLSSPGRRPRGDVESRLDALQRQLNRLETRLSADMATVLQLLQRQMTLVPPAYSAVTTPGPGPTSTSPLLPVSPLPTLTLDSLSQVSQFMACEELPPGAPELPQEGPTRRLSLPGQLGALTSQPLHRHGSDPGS
Neurogenic locus notch homolog protein 1 (Homo sapiens), sequence (P46531 whole entry): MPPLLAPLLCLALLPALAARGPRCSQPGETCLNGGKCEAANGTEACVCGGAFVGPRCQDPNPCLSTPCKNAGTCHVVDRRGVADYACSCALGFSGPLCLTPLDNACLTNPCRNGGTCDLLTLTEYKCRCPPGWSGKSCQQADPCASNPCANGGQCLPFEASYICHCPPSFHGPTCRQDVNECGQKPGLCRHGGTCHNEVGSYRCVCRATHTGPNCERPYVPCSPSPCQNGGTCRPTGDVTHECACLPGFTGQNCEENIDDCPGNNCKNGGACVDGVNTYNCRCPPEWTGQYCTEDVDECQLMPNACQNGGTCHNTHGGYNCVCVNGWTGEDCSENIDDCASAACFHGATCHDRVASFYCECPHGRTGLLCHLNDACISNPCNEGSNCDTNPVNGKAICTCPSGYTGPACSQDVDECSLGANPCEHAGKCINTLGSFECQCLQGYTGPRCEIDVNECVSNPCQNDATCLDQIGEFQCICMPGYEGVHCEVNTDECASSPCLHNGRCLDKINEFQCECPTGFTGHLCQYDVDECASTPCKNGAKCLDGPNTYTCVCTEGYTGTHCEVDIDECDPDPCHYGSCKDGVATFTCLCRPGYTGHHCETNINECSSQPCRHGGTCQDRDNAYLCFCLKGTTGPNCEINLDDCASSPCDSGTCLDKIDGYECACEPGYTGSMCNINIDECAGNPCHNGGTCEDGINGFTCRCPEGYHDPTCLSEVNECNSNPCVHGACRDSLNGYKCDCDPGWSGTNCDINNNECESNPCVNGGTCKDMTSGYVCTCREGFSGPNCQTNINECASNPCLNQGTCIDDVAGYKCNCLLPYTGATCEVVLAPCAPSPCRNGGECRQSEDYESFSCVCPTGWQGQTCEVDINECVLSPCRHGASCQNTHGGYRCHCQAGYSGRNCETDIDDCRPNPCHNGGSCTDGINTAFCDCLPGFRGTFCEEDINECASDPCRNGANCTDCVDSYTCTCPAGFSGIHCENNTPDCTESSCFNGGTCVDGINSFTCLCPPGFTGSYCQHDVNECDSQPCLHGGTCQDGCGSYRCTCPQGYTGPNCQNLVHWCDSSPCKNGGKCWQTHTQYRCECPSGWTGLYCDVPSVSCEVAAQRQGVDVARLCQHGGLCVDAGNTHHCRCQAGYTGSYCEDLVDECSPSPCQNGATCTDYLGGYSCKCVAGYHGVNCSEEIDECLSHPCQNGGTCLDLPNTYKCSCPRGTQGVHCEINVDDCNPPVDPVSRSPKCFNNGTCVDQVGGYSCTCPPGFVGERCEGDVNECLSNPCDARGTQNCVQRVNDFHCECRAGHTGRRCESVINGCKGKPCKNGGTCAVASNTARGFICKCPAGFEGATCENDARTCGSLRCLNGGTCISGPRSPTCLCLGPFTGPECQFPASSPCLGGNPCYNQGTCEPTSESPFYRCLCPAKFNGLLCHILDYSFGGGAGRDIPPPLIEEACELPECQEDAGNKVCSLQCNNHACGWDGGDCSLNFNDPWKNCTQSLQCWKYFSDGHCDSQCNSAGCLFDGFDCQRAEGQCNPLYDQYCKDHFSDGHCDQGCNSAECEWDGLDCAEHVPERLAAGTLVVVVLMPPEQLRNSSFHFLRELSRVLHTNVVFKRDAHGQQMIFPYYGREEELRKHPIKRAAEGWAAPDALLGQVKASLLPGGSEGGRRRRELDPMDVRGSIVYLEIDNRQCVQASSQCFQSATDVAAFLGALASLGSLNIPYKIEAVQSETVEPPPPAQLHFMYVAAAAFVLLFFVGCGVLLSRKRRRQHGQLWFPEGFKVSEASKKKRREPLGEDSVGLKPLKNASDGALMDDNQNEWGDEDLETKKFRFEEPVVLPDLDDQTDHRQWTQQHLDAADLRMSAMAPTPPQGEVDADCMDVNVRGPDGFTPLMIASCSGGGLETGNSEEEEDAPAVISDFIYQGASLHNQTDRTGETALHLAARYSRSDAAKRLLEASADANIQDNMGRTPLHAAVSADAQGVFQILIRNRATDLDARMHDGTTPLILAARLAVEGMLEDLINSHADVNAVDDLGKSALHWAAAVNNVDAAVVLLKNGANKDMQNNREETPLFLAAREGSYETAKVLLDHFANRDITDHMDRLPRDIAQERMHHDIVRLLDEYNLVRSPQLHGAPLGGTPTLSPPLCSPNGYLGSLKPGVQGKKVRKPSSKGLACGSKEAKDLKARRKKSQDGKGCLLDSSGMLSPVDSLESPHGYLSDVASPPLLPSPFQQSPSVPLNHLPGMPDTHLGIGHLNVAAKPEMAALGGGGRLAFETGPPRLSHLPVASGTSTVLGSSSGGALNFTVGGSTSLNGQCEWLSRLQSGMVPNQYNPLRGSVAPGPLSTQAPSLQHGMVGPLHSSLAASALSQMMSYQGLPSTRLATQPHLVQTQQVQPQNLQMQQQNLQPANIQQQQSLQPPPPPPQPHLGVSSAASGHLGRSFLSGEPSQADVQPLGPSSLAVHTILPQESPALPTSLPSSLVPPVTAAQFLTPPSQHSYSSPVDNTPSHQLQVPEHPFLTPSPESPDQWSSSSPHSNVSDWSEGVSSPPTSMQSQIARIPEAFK

Take `CC1CCN([C@@H](c2ccc(F)cc2)c2ccc([C@H](C)C(=O)O)cc2-c2ccc(C(F)(F)F)cc2)CC1`: the concentration for a half-maximal effect (EC50) (as a rule, the midpoint of the concentration-response curve) in series [1] was found to be 4.6 µM; in series [3], 0.11 µM; in series [4], 0.15 µM. The figures for the concentration in the series on Plasma [2] and in the series with Brain were 7.4 µM and 6.6 µM, respectively. In the series with CHO, the outcome was inactive. Besides, the Activity in the series on Mus musculus [5] was 38%.
In the case of `CC1CCN([C@H](c2ccc(F)cc2)c2ccc([C@@H](C)C(=O)O)cc2-c2ccc(C(F)(F)F)cc2)CC1` [listing 1 of 2 here], the inhibition result in series [6] is “inactive”. The result with Mus musculus [7], with Rattus norvegicus [8] and in the series on Cynomolgus monkey [9] was Active. Moreover, the outcome in the series on Rattus norvegicus [10], with CHO, in the series on Mus musculus [11] and with Cynomolgus monkey [12] was inactive.
As for `CC1CCN([C@H](c2ccc(F)cc2)c2ccc([C@@H](C)C(=O)O)cc2-c2ccc(C(F)(F)F)cc2)CC1` [listing 2 of 2 here], the Fu with Plasma [13], with Plasma [14], in the series on Plasma [18], in the series with Plasma [19] and in the series with Plasma [20] was under 0.1% each time. For the same molecule, the EC50 in series [1] came to 15 µM; in [3], 0.15 µM; on Gamma-secretase, 0.07 µM; in [4] it was 0.17 µM. The concentration was determined as 10 µM with Plasma [2] and 4.6 µM with Brain. The Activity with Rattus norvegicus [15] was 30%; with Salmonella typhimurium, “Non-toxic”; with Cynomolgus monkey [22], 30%; in the series on Mus musculus [5], 40%. In addition, the IC50 (as a rule, the point on the concentration scale where inhibition reaches its midpoint) is over 35 µM at Cytochrome P450 2C9; 27 µM in [17]; over 35 µM on Cytochrome P450 2D6; over 35 µM against Cytochrome P450 2C19; 35 µM in [21]; over 35 µM against Cytochrome P450 1A2. Further, the Papp (commonly a coefficient for how fast a substance crosses the barrier) in series [16] was determined as 438 nm/s.
